# Measured values of several laboratories.
# Compare with care: the assays were run in different laboratories.
SMILES,target or system,test,system,conditions,endpoint,value
O=C(CCCCC1CCCCC1)CP(=O)(O)O,Enterococcus faecalis,microbial growth,ATCC33186,,MIC,> 200 µg/mL
CC(C)C[C@H](NC(=O)[C@@H](NC(=O)N[C@@H](Cc1ccccc1)C(=O)O)[C@@H]1CCN=C(N)N1)C(=O)N[C@H](C=O)Cc1ccccc1,Human coronavirus 229E,viral replication,Huh7.5,,IC50,23.7 µM
Cc1cccc(CSc2nccc(OCCOc3cc(=O)oc4ccccc34)n2)c1,Human coronavirus 229E,cytopathic effect,A549,12.5 µM,inhibition,38.1%
CC[C@@]1(O)C[C@H](O[C@H]2C[C@H](N(C)C)[C@H](O[C@H]3C[C@H](O)[C@H](O[C@H]4CCC(=O)[C@H](C)O4)[C@H](C)O3)[C@H](C)O2)c2c(cc3c(c2O)C(=O)c2c(O)cccc2C3=O)[C@H]1C(=O)OC,Human coronavirus 229E,viral replication,Calu-3,,IC50,2.34 µM
CCOC(=O)C1=C[C@@H](OC(CC)CC)[C@H](NC(C)=O)[C@@H](N)C1,Human coronavirus 229E,viral replication,A549,,IC50,7.65 µM
Nc1ncnc2c([C@@H]3N[C@H](CO)[C@@H](O)[C@H]3O)c[nH]c12,Japanese encephalitis virus,"viral replication, inhibitor",Vero 76,0.1 µM,inhibition,0%
COc1cccc(NC(=O)/C=C/c2ccc3c(c2)C=CC(C)(C)O3)c1,rat Primary cortical neuron,"cell growth or viability, MTT",,"1 µM, 12 h",viability,87%
COC1=C2C[C@@H](C)C[C@H](OC)[C@H](O)[C@@H](C)/C=C(\C)[C@H](OC(N)=O)[C@@H](OC)/C=C\C=C(/C)C(=O)NC(=CC1=O)C2=O,Human coronavirus 229E,viral replication,Calu-3,,IC50,8.71 µM
CC1(C)C=Cc2cc(C(CC(=O)Nc3ccccc3)Nc3ccccc3)ccc2O1 (centres unmarked),rat Primary cortical neuron,"cell growth or viability, MTT",,"1 µM, 12 h",viability,> 80%
CCCCCC/C=C\CCCCCCCCCC(=O)CP(=O)(O)O,Enterococcus faecalis,microbial growth,ATCC33186,,MIC,12.5 µg/mL
O=c1cc(OCCCOc2ccnc(SCc3ccc(F)cc3)n2)c2cc(F)ccc2o1,Human coronavirus 229E,cytopathic effect,A549,25 µM,inhibition,65.8%
CCCCCCCC(=O)NP(=O)(O)O,Enterococcus faecalis,microbial growth,ATCC33186,,MIC,> 200 µg/mL
CC1(C)C=Cc2cc(/C=C/C(=O)Nc3ccccc3)ccc2O1,rat Primary cortical neuron,"cell growth or viability, MTT",,"1 µM, 12 h",viability,73%
CCCCCC/C=C\CCCCCCCCCC(=O)NP(=O)(O)O,Enterococcus faecalis,microbial growth,ATCC33186,,MIC,200 µg/mL
CC(C)[C@H](NC(=O)[C@H](CCCNC(=N)N)NC(=O)N[C@@H](Cc1ccccc1)C(=O)O)C(=O)N[C@H](C=O)CCCNC(=N)N,Human coronavirus 229E,viral replication,Huh7.5,,IC50,1.57 µM
CCCCCCCCCCCCCCCC(=O)NP(=O)(O)O,Enterococcus faecalis,microbial growth,ATCC33186,,MIC,200 µg/mL
O=C(Cc1ccc2ccccc2c1)N[C@@H](Cc1ccccc1)C(=O)N[C@@H](Cc1ccccc1)C(=O)N[C@H](Cc1ccc(OP(=O)(O)O)cc1)C(=O)O,HeLa,"cell growth or viability, MTT",,48 h,IC50,428 µM
